Assays:
[1] = test system: HCT-116; experiment: Cytotoxicity against human HCT116 cells assessed as cell viability after 96 hrs by MTS reduction assay; format: functional, cell-based; settings: HCT-116, 96 h
[2] = Inhibition of [14C]spermidine uptake at human polyamine transporter in ML1 cells; format: cell-based
Method in brief: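 Competition for 14C-spermidine uptake in ML-1 acute myelogenous leukemia cells. Concentration-dependent spermidine uptake measured in the presence of 0.0, 10.0, 25.0 and 50.0 μM test compound.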

[3] = biological target: T1, Histone deacetylase (Homo sapiens) (UniProt Q13547+O15379+Q9UBN7+Q92769+Q9UQL6+Q8WUI4+Q9BY41+Q96DB2+P56524+Q9UKV0+Q969S8); settings: HeLa, at 1 µM
[4] = biological target: T1, Histone deacetylase (Homo sapiens); experiment: Inhibition of human HDAC in HeLa cells at 5 uM; format: cell-based
[5] = test system: HCT-116; experiment: Increase in acetylated histone H3 level in human HCT116 cells at 10 uM after 24 hrs relative to control; format: functional
Method in brief: (§1)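 HCT116 cells adhered overnight, then exposed to 10 μM compound for 24 h. Cells lysed in HEPES pH 7.9/NaCl/Triton buffer with protease inhibitors at 4 °C. 30 μg total protein per lane run on 10% Bis-Tris gels and blotted with antibodies to AcH3, AcH4, p21waf1 or acetylated α-tubulin, with α-actin also probed. Infrared fluorescent secondaries used for quantification; single determinations reported as fold increase.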

[6] = test system: HCT-116; experiment: Increase in acetylated alpha tubulin level in human HCT116 cells at 10 uM after 24 hrs relative to control; format: functional; method in brief: as §1
[7] = test system: HCT-116; experiment: Increase in p21waf1 re-expression in human HCT116 cells at 10 uM after 24 hrs relative to control; format: functional; method in brief: as §1
[8] = test system: HCT-116; experiment: Increase in acetylated histone H4 level in human HCT116 cells at 10 uM after 24 hrs relative to control; format: functional; method in brief: as §1
[9] = biological target: Histone deacetylase 3 (Homo sapiens) (UniProt O15379); experiment: Inhibition of human recombinant HDAC3; settings: concentration not given here
[10] = biological target: T2, Protein deacetylase HDAC6 (Homo sapiens) (UniProt Q9UBN7); experiment: Inhibition of human recombinant HDAC6; settings: concentration not given here
T2 sequence (whole entry): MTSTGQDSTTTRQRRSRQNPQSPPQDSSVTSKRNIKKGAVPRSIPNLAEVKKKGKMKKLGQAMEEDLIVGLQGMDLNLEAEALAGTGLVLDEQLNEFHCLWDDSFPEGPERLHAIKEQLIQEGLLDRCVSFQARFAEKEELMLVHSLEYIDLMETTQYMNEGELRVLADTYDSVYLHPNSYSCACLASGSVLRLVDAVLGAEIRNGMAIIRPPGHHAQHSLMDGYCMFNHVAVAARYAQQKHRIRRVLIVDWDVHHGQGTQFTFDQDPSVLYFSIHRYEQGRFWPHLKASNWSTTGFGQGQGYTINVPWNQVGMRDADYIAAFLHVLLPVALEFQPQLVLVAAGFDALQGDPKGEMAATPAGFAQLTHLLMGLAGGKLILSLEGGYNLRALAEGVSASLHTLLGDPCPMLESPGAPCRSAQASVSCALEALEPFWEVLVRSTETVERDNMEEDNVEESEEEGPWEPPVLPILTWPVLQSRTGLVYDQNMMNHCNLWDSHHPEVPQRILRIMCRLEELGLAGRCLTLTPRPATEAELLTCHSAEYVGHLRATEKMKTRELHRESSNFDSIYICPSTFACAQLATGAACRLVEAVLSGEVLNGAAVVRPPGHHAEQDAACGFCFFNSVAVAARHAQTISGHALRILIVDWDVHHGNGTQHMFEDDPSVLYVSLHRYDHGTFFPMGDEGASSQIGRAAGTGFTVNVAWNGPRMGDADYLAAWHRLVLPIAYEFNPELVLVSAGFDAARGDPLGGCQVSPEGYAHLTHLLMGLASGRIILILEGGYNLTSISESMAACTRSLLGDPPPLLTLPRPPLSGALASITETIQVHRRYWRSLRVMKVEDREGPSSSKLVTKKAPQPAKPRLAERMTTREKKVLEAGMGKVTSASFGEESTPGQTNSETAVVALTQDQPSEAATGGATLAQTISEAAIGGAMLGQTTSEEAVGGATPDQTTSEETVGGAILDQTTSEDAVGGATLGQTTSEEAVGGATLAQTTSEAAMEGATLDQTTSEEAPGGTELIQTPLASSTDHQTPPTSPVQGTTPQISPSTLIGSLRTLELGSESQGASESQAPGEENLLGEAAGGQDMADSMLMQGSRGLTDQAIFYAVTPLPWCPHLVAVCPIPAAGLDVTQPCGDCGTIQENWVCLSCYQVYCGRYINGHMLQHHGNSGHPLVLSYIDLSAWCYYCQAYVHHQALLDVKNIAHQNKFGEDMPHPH

[11] = test system: HCT-116; experiment: Cytotoxicity against human HCT116 cells assessed as cell viability after 96 hrs by MTS reduction assay in presence of diamine oxidase inhibitor aminoguanidine; format: functional, cell-based; settings: HCT-116, 96 h
Method in brief: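 HCT116 cells in McCoy's 5A with 10% fetal calf serum, 37 °C, 5% CO2; 3000 cells/well seeded in triplicate and attached overnight. Medium replaced with fresh medium containing a range of compound concentrations for 96 h. CellTiter 96 One Solution MTS added for 1.5 h at 37 °C, absorbance read at 490 nm. Two separate experiments averaged to give IC50.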

[12] = biological target: T1, Histone deacetylase (Homo sapiens); experiment: Inhibition of human HDAC at 1 uM

Histone deacetylase 3 (Homo sapiens), sequence (O15379 whole entry): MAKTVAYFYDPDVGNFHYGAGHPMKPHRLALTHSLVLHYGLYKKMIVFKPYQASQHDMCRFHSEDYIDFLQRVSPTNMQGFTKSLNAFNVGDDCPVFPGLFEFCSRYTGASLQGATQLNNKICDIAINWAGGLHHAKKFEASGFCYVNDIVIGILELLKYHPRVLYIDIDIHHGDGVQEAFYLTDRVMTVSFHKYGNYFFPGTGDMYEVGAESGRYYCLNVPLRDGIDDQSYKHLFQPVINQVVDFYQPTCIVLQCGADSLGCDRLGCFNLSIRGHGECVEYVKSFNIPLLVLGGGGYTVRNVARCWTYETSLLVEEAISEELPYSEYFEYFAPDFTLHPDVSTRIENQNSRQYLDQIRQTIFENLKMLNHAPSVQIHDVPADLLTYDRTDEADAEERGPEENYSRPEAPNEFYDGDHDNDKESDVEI

| Compound | inhibition [3] | inhibition [4] | inhibition [9] | inhibition [10] | inhibition [12] | IC50 [1] | Ki [2] | Fold change [5] | Fold change [6] | Fold change [7] | Fold change [8] | IC50 [11] |
| --- | --- | --- | --- | --- | --- | --- | --- | --- | --- | --- | --- | --- |
| CC(C)(C)c1ccc(CNCCCCNCCCNC(=O)CCCC(=O)NCc2ccc(C(=O)Nc3ccccc3N)cc2)cc1 | 28% | 37.4% | – | – | – | > 100 µM | 7.7 µM | – | – | – | – | – |
| CC(C)(C)c1ccc(CNCCCCNCCCNC(=O)CCCCCC(=O)NO)cc1 | – | – | 99.1% | 99.7% | – | > 100 µM | – | 21.49 | 253.25 | 2.33 | 20.84 | – |
| CC(C)(C)c1ccc(CNCCCCNCCCNC(=O)CCCCCCCC(=O)NO)cc1 | 88.7% | – | – | – | – | > 100 µM | – | 0 | 11.99 | 0.61 | 3.25 | – |
| CC(C)(C)c1ccc(CNCCCCNCCCNC(=O)CCCCCCC(=O)NCc2ccc(C(=O)Nc3ccccc3N)cc2)cc1 | 30.8% | 51.2% | 1.3% | 11.7% | – | > 100 µM | – | 1.19 | 2.27 | 2.55 | 1.12 | – |
| CC(C)c1ccc(CNCCCCNCCCNC(=O)CCCCC(=O)NO)cc1 | 15.9% | – | – | – | – | > 100 µM | – | 3.76 | 75.7 | 3.01 | 14.22 | – |
| CN(C)c1ccc(CN(CCCNCCCCNCc2ccc(C(C)(C)C)cc2)C(=O)CCCCC(=O)NO)cc1 | 2% | – | – | – | – | – | – | – | – | – | – | – |
| O=C(CCCCC(=O)NCCCNCCCCNCCSc1ccccc1)NO | 6.7% | – | – | – | – | > 100 µM | – | 2.38 | 72.9 | 2.56 | 12.06 | – |
| CC(C)c1ccc(CNCCCCNCCCNC(=O)CCCCCCC(=O)NO)cc1 | 41.4% | – | – | – | – | > 100 µM | – | 0 | 11.98 | 0.86 | 4.74 | – |
| CN(C)c1ccc(CNCCCCNCCCNC(=O)CCCCCCC(=O)NO)cc1 | 46.7% | – | – | – | – | > 100 µM | – | 0 | 6.76 | 0.46 | 1.36 | – |
| CN(C)c1ccc(CN(CCCNCCCCN)C(=O)CCCCCCC(=O)NO)cc1 | 58.6% | – | – | – | 58.6% | 38.6 µM | – | 0 | 6.07 | 0.49 | 1.95 | > 100 µM |

Now from value to compound, other results behind:

| inhibition [3] | inhibition [4] | inhibition [9] | inhibition [10] | inhibition [12] | Compound | IC50 [1] | Ki [2] | Fold change [5] | Fold change [6] | Fold change [7] | Fold change [8] | IC50 [11] |
| --- | --- | --- | --- | --- | --- | --- | --- | --- | --- | --- | --- | --- |
| 71.3% | – | – | – | – | O=C(CCCCC(=O)NCCCNCCCCNCc1ccccc1-c1ccccc1)NO | > 100 µM | – | 3.34 | 89.01 | 2.01 | 17.4 | – |
| 55.2% | – | – | – | – | O=C(CCCCCCC(=O)NCCCNCCCNCCCNCCC(c1ccccc1)c1ccccc1)NO | > 100 µM | – | – | – | – | – | – |
| 38.6% | – | – | – | – | O=C(CCCCCCC(=O)NCCCNCCCCNCc1ccccc1-c1ccccc1)NO | > 100 µM | – | 5.19 | 36.3 | 1.64 | 7.82 | – |
| 73.9% | – | – | – | – | O=C(CCCCCCCCC(=O)NCCCNCCCCNCCC(c1ccccc1)c1ccccc1)NO | > 100 µM | – | 0 | 1.97 | 0.41 | 0.95 | – |
| 16.5% | – | – | – | – | O=C(CCCCCCC(=O)NCCCNCCCCNCCSc1ccccc1)NO | > 100 µM | – | 0 | 101.36 | 1.98 | 11.68 | – |
| 54.6% | – | – | – | – | O=C(CCCCCCCC(=O)NCCCNCCCCNCCC(c1ccccc1)c1ccccc1)NO | > 100 µM | – | – | – | – | – | – |
| 46.3% | – | – | – | – | O=C(CCCCCC(=O)NCCCNCCCCNCCC(c1ccccc1)c1ccccc1)NO | > 100 µM | – | – | – | – | – | – |
| – | 66.7% | – | – | – | Nc1ccccc1NC(=O)c1ccc(CNC(=O)CCCCCCC(=O)NCCCNCCCCNCCC(c2ccccc2)c2ccccc2)cc1 | > 100 µM | – | – | – | – | – | – |
